# Shown are actives, neighbours in structure and some others; about 3.6% of the full set was active somewhere.
# ZTA DNA inh: ZTA (EBV) inhibition in EBNA-1 counter-screen | P03206 | ZTA-DNA binding, fluorescence polarization | inhibition, % at 11 µM | 0.15% of 320,000 active; in the data active means inhibition above about 33%
# Target sequence (P03206 whole entry, looked up): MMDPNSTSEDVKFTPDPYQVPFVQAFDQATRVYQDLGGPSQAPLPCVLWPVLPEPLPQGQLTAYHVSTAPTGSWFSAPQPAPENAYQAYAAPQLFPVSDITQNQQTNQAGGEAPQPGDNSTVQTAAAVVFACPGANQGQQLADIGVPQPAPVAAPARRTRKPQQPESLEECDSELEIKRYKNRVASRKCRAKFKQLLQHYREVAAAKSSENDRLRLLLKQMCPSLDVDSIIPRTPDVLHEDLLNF
# FID counter: compounds displacing fluorescent DNA intercalator, primary screen, artefact control for HCV NS3 helicase inhibitor project, biochemical, FID fluorescence; DNA fluorescent intercalator displacement; inhibition, % at 7.9 µM; 0.17% of 290,000 active; AID 1845, 2009; in the data active means inhibition above about 37%;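 further: 0% = vehicle and 100% = reference compound; higher means more ethidium bromide displaced from hairpin DNA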
# FGF22 binding: binders of human FGF22 protein, primary screen, FGF22 synaptogenesis inhibitor project, biophysical, thermal shift, single point; activity (Tm shift, normalised), % at 9.99 µM; recombinant FGF22 thermal shift, SYPRO orange fluorescence; percent of sucrose octasulfate shift, DMSO zero; AID 651658, 2012; 1.5% of 340,000 active;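 active means mean Tm shift, scaled 0 neutral to 100 positive control, at about 1.3% or above, every replicate too, limit read from the data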
# Target sequence (Q9HCT0 whole entry, looked up): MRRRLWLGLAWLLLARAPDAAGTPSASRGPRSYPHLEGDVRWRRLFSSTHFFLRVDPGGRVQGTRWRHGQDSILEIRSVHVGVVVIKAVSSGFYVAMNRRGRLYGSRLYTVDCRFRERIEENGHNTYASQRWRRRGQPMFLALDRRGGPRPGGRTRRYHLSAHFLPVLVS
# NS3 helicase inh: inhibitors of HCV NS3 helicase, primary screen, biochemical, Cy5 molecular beacon fluorescence | 0.56% of 290,000 active | NS3 helicase DNA unwinding | Hepatitis C virus NS3 helicase | inhibition, % at 10.9 µM;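 active means inhibition above the mean of all tested compounds plus 3 SD, set per campaign, cut at about 35% in these data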;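 further: 0% = DMSO wells and 100% = thioflavine S control wells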
#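 Compound dosing – single dose, 10.9 µM nominal final, DMSO 0.8% final · System – NS3 helicase fragment of HCV · Buffer or medium – MOPS pH 6.5, MgCl2, DTT, Tween20, BSA · Signal – Cy5 beacon fluorescence read at start and 1 h · Also added – annealed dual-labelled DNA beacon duplex, ATP-started · Schedule – 1 h at 25 °C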
# GRIN3A LBD mod: binders of NR3A ligand-binding domain, primary screen, biophysical, differential scanning fluorimetry, uHTS | Tm shift relative to glycine control, % at 25 µM | Glutamate receptor ionotropic, NMDA 3A (GRIN3A) ligand-binding domain | NR3A LBD differential scanning fluorimetry, Tm shift; 0% = protein alone, 100% = glycine-bound protein | 2.5% of 340,000 active | AID 1259313, 2017;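 active means melting temperature shift of at least 10% of the positive control shift, at one fixed dose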
# EBNA-1 inh: EBNA-1 DNA-binding inhibitors, primary screen, biochemical, fluorescence polarization. 0.34% of 300,000 active. inhibition, % at 14.8 µM; in the data active means inhibition above about 28%
# Active calls of the source: *; / = no result shown.
SMILES,ZTA DNA inh,FID counter,FGF22 binding,NS3 helicase inh,GRIN3A LBD mod,EBNA-1 inh
COc1ccc(S(=O)(=O)N(C)C[C@H]2Oc3ncc(C#CC4(O)CCCC4)cc3C(=O)N([C@H](C)CO)C[C@@H]2C)cc1,/,/,0,/,/,/
O=C(N[C@@H]1CC[C@H](CC(=O)N2CCCCC2)O[C@@H]1CO)c1ccc2c(c1)OCO2,/,/,0,/,/,/
O=C(Cn1cnc2ccccc21)N/N=C/c1ccccc1,8,2,43*,-3,-17,-4
O=C(Cn1nnc(-c2ccccc2)n1)N1CCN(c2ccc(F)cc2)CC1,7,-3,43*,8,0,-1
CC(C)NS(=O)(=O)c1ccc(OCC(=O)NCc2ccccc2)cc1,-1,-17,/,1,11*,2
COc1cccc(/C=N/Nc2ccc([N+](=O)[O-])cc2)c1O,-4,16,0,-11,36*,-7
C[C@@H]1CCCCO[C@@H](CN(C)C(=O)Cc2ccccc2)[C@H](C)CN([C@@H](C)CO)C(=O)c2cc(NC(=O)Nc3ccccc3)ccc2O1,/,/,0,/,/,/
C=CCNc1nc(Cl)nc(Nc2ccc(OC)cc2)n1,-3,-6,/,-2,-17,-3
S=C(Nc1ccc(Oc2ccc(NC(=S)NC3CCCCC3)cc2)cc1)NC1CCCCC1,10,-13,/,-27,32*,11
Cc1ccc(C(=O)N2CCOCC2)cc1S(=O)(=O)N1CCOCC1,-1,-3,0,3,12*,5
Cc1ccc(N2CCN(c3ccc(NCc4nc5ccccc5n4C)cc3)CC2)cc1,-16,-7,0,-25,13*,6
O=C(CSc1nc2ccccc2s1)NNC(=S)Nc1ccc(Cl)cc1,3,-42,0,11,32*,-2
Cc1ccccc1OCc1csc(N)n1,1,-2,43*,6,-1,-1
Cn1c(N/N=C/c2c[nH]c3ccccc23)nc2ccccc21,16,6,/,-16,19*,5
Nc1c(C(=O)Nc2ccccc2)c2nc3ccccc3nc2n1CCCN1CCOCC1,22,9,0,-105,18*,-4
NC(=O)c1ncn([C@@H]2O[C@H](CNCc3ccccc3C#Cc3ccccc3)[C@@H](O)[C@H]2O)n1,/,/,0,/,11*,/
CC(C(=O)OCC(=O)c1ccc(F)cc1)N1C(=O)C2C3C=CC(C3)C2C1=O (stereo not given),-7,-14,0,2,1,0
Cc1noc(C)c1S(=O)(=O)Nc1ccc2c(c1)C(=O)N([C@@H](C)CO)C[C@H](C)[C@H](CN(C)Cc1ccc(C(=O)O)cc1)OCCCC[C@H](C)O2,/,/,1.3*,/,/,/
CCSC1=N/C(=C\c2cccc(F)c2)C(=O)S1,8,-10,0,15,15*,7
CCCCn1c(-c2ccccc2)nnc1-c1ccccc1,2,-19,/,8,-4,-3
CCCOP(=O)(OCCC)c1nc(-c2ccccc2)oc1NCc1ccccc1,-7,-15,43*,4,-2,-8
CO[C@@H]1CN(C)C(=O)c2ccc(NC(=O)c3ccccc3F)cc2OC[C@H](C)NC[C@@H]1C,/,/,0,/,/,/
CCCN=C1N(CC)C[C@@H]2[C@@H]3C(=O)N(Cc4ccccc4)C(=O)[C@@H]3[C@](Cc3ccccc3)(C(=O)OC)N12,/,/,42,/,13*,/
COc1ccc2c3c([nH]c2c1)[C@H](CO)N(C(=O)C1CCOCC1)CC31CN(Cc2nccs2)C1,/,/,0,/,/,/
COc1ccc(S(=O)(=O)N2CCN(Cc3c[nH]c4ccccc34)CC2)cc1,-3,11,/,-8,-1,2
SMILES,ZTA DNA inh,FID counter,FGF22 binding,NS3 helicase inh,GRIN3A LBD mod,EBNA-1 inh
CN1CCN(C(=O)C[C@@H]2CC[C@H]3[C@@H](COc4ccc(NC(=O)c5cscn5)cc4C(=O)N3C)O2)CC1,/,/,0,/,/,/
CN1C(=O)c2cc(NC(=O)c3cscn3)ccc2OC[C@@H]2O[C@@H](CC(=O)N3CCCCC3)CC[C@H]21,/,/,0,/,/,/
CS(=O)(=O)Nc1ccc2c(c1)[C@@H]1C[C@H](CC(=O)NCc3cccnc3)O[C@@H](CO)[C@@H]1O2,/,/,0,/,/,/
CCOc1ccc(/C=C/C(=O)Nc2cccc(C(C)=O)c2)cc1,6,-14,/,2,29*,1
C[C@@H](NC(=O)C[C@@H]1CC[C@H]2[C@@H](COC[C@H](O)CN2C(=O)Nc2cccc(Cl)c2)O1)c1ccccc1,/,/,0,/,/,/
Cc1cc(F)ccc1S(=O)(=O)N1CCCOC1CNC(=O)C(=O)NCc1ccc2c(c1)OCO2 (stereo not given),-4,-37,0,-6,-3,1
CN(CC(=O)Nc1ccc(Cl)c(C(F)(F)F)c1)C(=O)COc1cccc2cccnc12,/,/,-1,/,/,/
Cc1cc(=O)oc2cc(OC(C)C(=O)NCC3CCCO3)ccc12 (stereo not given),-4,-5,44*,6,0,-1
Cc1ccc(S(=O)(=O)NCC[C@@H]2CC[C@@H](NC(=O)NC(C)C)[C@@H](CO)O2)cc1,/,/,1,/,/,/
C[C@H](CO)N1C[C@H](C)[C@@H](CN(C)C(=O)Nc2ccc3c(c2)OCO3)Oc2ccc(NC(=O)Cn3cnnn3)cc2CC1=O,/,/,0,/,/,/
C[C@@H]1CN([C@H](C)CO)S(=O)(=O)c2ccc(C#CC(C)(C)O)cc2O[C@@H]1CN(C)C,/,/,0,/,/,/
O=C(C[C@@H]1CC[C@H](NC(=O)c2cccc(F)c2)[C@@H](CO)O1)Nc1nccs1,/,/,0,/,/,/
CO[C@@H]1CN(C)C(=O)c2ccc(NC(=O)C3CC3)cc2OC[C@H](C)N(CC2CC2)C[C@@H]1C,/,/,0,/,/,/
O=C(Nc1cccc(Br)c1)c1ccc2c(c1)SC1=NS(=O)(=O)CCN12,6,/,0,/,18*,/

# Screening data as filed in PubChem BioAssay.
